# In ChEMBL document CHEMBL1131322, “Simultaneous measurement of nineteen binding constants of peptides to vancomycin using affinity capillary electrophoresis-mass spectrometry” (J Med Chem, 1998):
# Square brackets hold non-standard residues; d marks the D form. Peptide text beside a SMILES is read from it. * marks the point of attachment. ξ: configuration not given here. Fmoc = O=C(OCC1c2ccccc2-c2ccccc21)*; ξV = CC(C)C(N)C(=O)O
# Tests used:
# [1] = Binding constant at vancomycin was measured using affinity capillary electrophoresis-MS.
# In short: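 Mixture of Fmoc-DXYA (all-D) peptides plus Fmoc-G EOF marker injected together hydrodynamically (10 cm, 10 s) into an uncoated 50 cm capillary. Running buffer was 20 mM Tris-acetate pH 8.1 with 0–100 μM vancomycin, run at 400–500 V/cm. On-line ESI triple-quadrupole MS detected free peptide ions. Kd came from marker-corrected mobility shifts by Scatchard analysis.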
# [2] = Binding constant at vancomycin was measured using affinity capillary electrophoresis-UV.
# In short: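 Receptor-in-buffer mobility-shift ACE with UV detection was used, running individual ligands. Capillary was 30 cm effective length, 37 cm total length, at 20 kV. Kd was obtained by Scatchard analysis of mobility versus vancomycin concentration.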
SMILES,Kd [1] [µM],Kd [2] [µM]
CC[C@@H](C)[C@H](NC(=O)[C@H](CC(=O)O)NC(=O)OCC1c2ccccc2-c2ccccc21)C(=O)N[C@@H](Cc1ccc(O)cc1)C(=O)N[C@@H](C)C(=O)O,21,19
C[C@H](NC(=O)[C@H](Cc1ccc(O)cc1)NC(=O)[C@@H](NC(=O)[C@H](CC(=O)O)NC(=O)OCC1c2ccccc2-c2ccccc21)[C@H](C)O)C(=O)O,24,21
C[C@H](NC(=O)[C@H](Cc1ccc(O)cc1)NC(=O)[C@H](C)NC(=O)[C@H](CC(=O)O)NC(=O)OCC1c2ccccc2-c2ccccc21)C(=O)O (Fmoc-DAYA-OH),8.2,7.2
C[C@H](NC(=O)[C@H](Cc1ccc(O)cc1)NC(=O)[C@H](CC(=O)O)NC(=O)[C@H](CC(=O)O)NC(=O)OCC1c2ccccc2-c2ccccc21)C(=O)O (Fmoc-DDYA-OH),6.6,7.2
C[C@H](NC(=O)[C@H](Cc1ccc(O)cc1)NC(=O)[C@H](CCC(=O)O)NC(=O)[C@H](CC(=O)O)NC(=O)OCC1c2ccccc2-c2ccccc21)C(=O)O (Fmoc-DEYA-OH),8.5,10
C[C@H](NC(=O)[C@H](Cc1ccc(O)cc1)NC(=O)[C@H](Cc1ccccc1)NC(=O)[C@H](CC(=O)O)NC(=O)OCC1c2ccccc2-c2ccccc21)C(=O)O (Fmoc-DFYA-OH),8.9,9.6
C[C@H](NC(=O)[C@H](Cc1ccc(O)cc1)NC(=O)CNC(=O)[C@H](CC(=O)O)NC(=O)OCC1c2ccccc2-c2ccccc21)C(=O)O (Fmoc-DGYA-OH),21,18
C[C@H](NC(=O)[C@H](Cc1ccc(O)cc1)NC(=O)[C@H](Cc1c[nH]cn1)NC(=O)[C@H](CC(=O)O)NC(=O)OCC1c2ccccc2-c2ccccc21)C(=O)O (Fmoc-DHYA-OH),8.2,7.1
C[C@H](NC(=O)[C@H](Cc1ccc(O)cc1)NC(=O)[C@H](CCCCN)NC(=O)[C@H](CC(=O)O)NC(=O)OCC1c2ccccc2-c2ccccc21)C(=O)O (Fmoc-DKYA-OH),12,13
CC(C)C[C@H](NC(=O)[C@H](CC(=O)O)NC(=O)OCC1c2ccccc2-c2ccccc21)C(=O)N[C@@H](Cc1ccc(O)cc1)C(=O)N[C@@H](C)C(=O)O (Fmoc-DLYA-OH),5.1,5.6
CSCC[C@H](NC(=O)[C@H](CC(=O)O)NC(=O)OCC1c2ccccc2-c2ccccc21)C(=O)N[C@@H](Cc1ccc(O)cc1)C(=O)N[C@@H](C)C(=O)O (Fmoc-DMYA-OH),7.6,7.1
C[C@H](NC(=O)[C@H](Cc1ccc(O)cc1)NC(=O)[C@H](CC(N)=O)NC(=O)[C@H](CC(=O)O)NC(=O)OCC1c2ccccc2-c2ccccc21)C(=O)O (Fmoc-DNYA-OH),12,11
C[C@H](NC(=O)[C@H](Cc1ccc(O)cc1)NC(=O)[C@@H]1CCCN1C(=O)[C@H](CC(=O)O)NC(=O)OCC1c2ccccc2-c2ccccc21)C(=O)O (Fmoc-DPYA-OH),16,14
C[C@H](NC(=O)[C@H](Cc1ccc(O)cc1)NC(=O)[C@H](CCC(N)=O)NC(=O)[C@H](CC(=O)O)NC(=O)OCC1c2ccccc2-c2ccccc21)C(=O)O (Fmoc-DQYA-OH),15,14
C[C@H](NC(=O)[C@H](Cc1ccc(O)cc1)NC(=O)[C@H](CCCN=C(N)N)NC(=O)[C@H](CC(=O)O)NC(=O)OCC1c2ccccc2-c2ccccc21)C(=O)O (Fmoc-DRYA-OH),11,13
C[C@H](NC(=O)[C@H](Cc1ccc(O)cc1)NC(=O)[C@H](CO)NC(=O)[C@H](CC(=O)O)NC(=O)OCC1c2ccccc2-c2ccccc21)C(=O)O (Fmoc-DSYA-OH),14,13
C[C@H](NC(=O)[C@H](Cc1ccc(O)cc1)NC(=O)[C@H](Cc1c[nH]c2ccccc12)NC(=O)[C@H](CC(=O)O)NC(=O)OCC1c2ccccc2-c2ccccc21)C(=O)O (Fmoc-DWYA-OH),12,14
C[C@H](NC(=O)[C@H](Cc1ccc(O)cc1)NC(=O)[C@H](Cc1ccc(O)cc1)NC(=O)[C@H](CC(=O)O)NC(=O)OCC1c2ccccc2-c2ccccc21)C(=O)O (Fmoc-DYYA-OH),7.4,6.8
CC(C)C(NC(=O)[C@H](CC(=O)O)NC(=O)OCC1c2ccccc2-c2ccccc21)C(=O)N[C@@H](Cc1ccc(O)cc1)C(=O)N[C@@H](C)C(=O)O (stereo partly drawn) (Fmoc-D[ξV]YA-OH),10,12
